An excerpt weighted towards active compounds, which were near 1.5% of everything screened.
CXCR6 inh: inhibitors of human CXCR6 receptor | O00574 | CHO-K1 PathHunter CXCR6 beta-arrestin, luminescence | inhibition, % at 20 µM | hit rate 0.36% among 360,000; in the data active = inhibition above about 34%, passing the limit was not always enough;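 also: antagonist mode with CXCL16 agonist at 10 nM final; 0% = 10 nM CXCL16 with DMSO and 100% = unstimulated wells without agonist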
APJ ag: agonists of human APJ apelin receptor | P35414 | CHO-K1 APJ PathHunter beta-arrestin, luminescence; 0% DMSO wells, 100% apelin | activation, % at 20 µM | hit rate 0.11% among 330,000 | AID 2520;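 active = activation more than six SD over the plate average, tested at 20 µM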;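 also: 0% = DMSO alone and 100% = apelin-13 at 10 nM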
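assay system = CHO-K1 APJ beta-arrestin complementation cell line | input = cell density 1000 per well | dosing = compound 20 µM once, DMSO 1% | timing = compound 90 min 25 °C, reagent 1 h | measured by = luminescence from split beta-galactosidase complementation, Galacton Star/Emerald II substrate | read-out basis = APJ agonist activity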
APJ antagonist: blocks the human apelin receptor APJ; CHO-K1 APJ beta-arrestin complementation, luminescence; inhibition, % at 20 µM; AID 2521; hit rate 0.32% among 330,000;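 active = inhibition above about 40% at 20 µM, limit read from the data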;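 also: cells challenged with 10 nM apelin-13 agonist together with compound; plate controls were apelin-13 plus DMSO wells for no effect and DMSO wells lacking apelin-13 for full effect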
CCR6 antag: antagonists of human CCR6 receptor; CHO-K1 CCR6 PathHunter beta-arrestin, luminescence, CCL20-stimulated; inhibition, % at 20 µM; hit rate 0.49% among 340,000; AID 493098;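 active = compounds whose inhibition of the agonist-driven luminescence signal at 20 µM reaches about 50%, limit read from the data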;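 also: cells stimulated with CCL20 at 14 nM final; plate controls were DMSO with CCL20 for no effect and DMSO without agonist for full effect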
Target sequence (P51684 whole entry, looked up): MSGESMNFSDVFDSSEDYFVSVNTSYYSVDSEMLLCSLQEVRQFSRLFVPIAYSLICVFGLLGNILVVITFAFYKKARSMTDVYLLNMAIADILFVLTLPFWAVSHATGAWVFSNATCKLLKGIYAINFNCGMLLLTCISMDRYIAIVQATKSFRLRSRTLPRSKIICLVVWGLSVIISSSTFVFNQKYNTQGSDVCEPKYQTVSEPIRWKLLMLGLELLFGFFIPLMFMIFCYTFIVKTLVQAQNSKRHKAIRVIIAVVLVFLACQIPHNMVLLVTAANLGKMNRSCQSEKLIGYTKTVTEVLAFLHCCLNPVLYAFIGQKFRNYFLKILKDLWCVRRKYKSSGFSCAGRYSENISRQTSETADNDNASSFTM
EBI2 antag: antagonists of human EBI2 receptor | P32249 | EBI2 beta-arrestin recruitment, luminescence, 7a,25-OHC stimulated | inhibition, % at 5 µM | hit rate 0.81% among 360,000 | AID 651636; in the data active = inhibition above about 38%;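 also: enzyme fragment complementation signal reports receptor beta-arrestin coupling in cells; 0% = agonist plus DMSO wells and 100% = wells without agonist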
APJ ag conf: confirmation of human APJ apelin receptor agonists; shares compounds with APJ ag; CHO-K1 APJ PathHunter beta-arrestin, luminescence; activation, % at 20 µM; hit rate 10% among 310; AID 2764;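 active = activation above 40%, taking the highest of four retests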;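 also: plate controls were DMSO wells for no effect and apelin-13 at 10 nM for full effect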
APJ antag conf: confirmation of human APJ apelin receptor antagonists. APJ beta-arrestin recruitment, luminescence, antagonist mode. hit rate 66% among 950. shares compounds with APJ antagonist. inhibition, % at 20 µM; in the data active = inhibition above about 50%
CXCR6 antag conf: CXCR6 antagonism confirmation, single concentration | shares compounds with CXCR6 inh | CHO-K1 CXCR6 PathHunter beta-arrestin, luminescence | inhibition, % at 20 µM | hit rate 65% among 700;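 active = mean inhibition over four retests above 40%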;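 also: receptor stimulated with 10 nM CXCL16 agonist; beta-galactosidase fragment complementation upon beta-arrestin recruitment to receptor; plate controls were CXCL16 plus DMSO for no effect and DMSO without CXCL16 for full effect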
EBI2 conf: EBI2 (human) antagonism, single concentration confirmation | shares compounds with EBI2 antag | EBI2 beta-arrestin luminescence, 7a,25-OHC antagonism | inhibition, % at 5 µM | hit rate 29% among 2,400;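 active = inhibition of at least 50%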
EBI2 ag: counter-screen for EBI2 antagonists: EBI2 agonist activity; shares compounds with EBI2 antag; 2,400 tested, under 10 active; activation, % at 5 µM; EBI2-expressing cells, agonist mode, luminescence, 60 min; 0% vehicle, 100% 7α,25-dihydroxycholesterol control;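 active = activation of at least 50%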
bGal counter: counter-screen for EBI2 antagonists: E. coli beta-galactosidase inhibition; shares compounds with EBI2 antag; hit rate 1% among 2,400; inhibition, % at 5 µM; purified beta-galactosidase, luminescent Galacton Star, 15 min;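 active = replicate-average signal at least 3 plate SD below neutral wells, shown as high inhibition, flagging enzyme-inhibiting false positives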;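 also: 0% = DMSO wells with enzyme and 100% = wells lacking enzyme; higher means stronger loss of beta-gal luminescence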
* marks the source's active call; other numbers are inactive results; . = no result given.

SMILES	CXCR6 inh	APJ ag	APJ antagonist	CCR6 antag	EBI2 antag	APJ antag conf	others
O=C(COc1ccccc1)N1CCN(CC2CC3C=CC2C3)CC1 (stereo not given)	-8	-2	6	5	42	.
CCCCCN1C(=O)c2cc(OC)ccc2[C@@]2(C(=O)OCC)Cc3cc(Cl)ccc3[C@@H]12	18	.	.	.	44	.
COc1cc(OC)c(OC)cc1CN1CCN(C(=O)COc2ccc3ccccc3c2)CC1	0	-3	-22	-13	71*	.	EBI2 conf=41;EBI2 ag=-1;bGal counter=-11
CC(=O)O[C@H]1CC[C@@]2(C)C(=CC[C@@H]3[C@@H]2CC[C@]2(C)C(=O)CC[C@@H]32)C1	-15	6	-2	5	8	.
N#Cc1c(/N=C/c2ccc(O)cc2O)sc2c1C1CCN2CC1	8	-7	42*	39	-9	36
COC(=O)C1=C(c2ccc(-c3ccccc3)c(F)c2)C[C@@H]2CC[C@H]1N2C(=O)NCCOc1ccc(OC)cc1	12	-2	7	12	54*	.	EBI2 conf=20;EBI2 ag=-2;bGal counter=-1
C=C1C(=O)OC2CC3(C)OC3C3OC3C3=CC(OC3=O)C12 (stereo not given)	8	.	.	.	-2	.
CCOC(=O)[C@]12Cc3cc(OC)ccc3[C@H]1N(C(C)C)C(=O)c1cc(OC)ccc12	-2	.	.	.	7	.
CCCCn1c(NC(=O)c2ccc(Br)o2)c(C(=O)OCC)c2nc3ccccc3nc21	23	-11	63*	43	16	.
CCOc1ccc(N2C(=O)/C(=C/c3ccco3)C(=O)NC2=S)cc1	58*	0	10	79*	-7	.
CCC1CCCCN1CC(=O)c1ccc(OC(F)F)cc1 (stereo not given)	8	-5	44*	25	-1	52*
COC(=O)C1=C(c2ccc(-c3ccccc3)c(F)c2)C[C@@H]2CC[C@H]1N2C(=O)NCCc1ccccc1	2	0	0	0	44*	.	EBI2 conf=20;EBI2 ag=0;bGal counter=5
O=[N+]([O-])c1c(Cl)c(Cl)c(Cl)c(Cl)c1Cl	-17	.	.	-11	-19	.
O=C1/C(=C/c2ccccc2)C[C@@]2(O)[C@H]3Cc4ccc(O)c5c4[C@@]2(CCN3CC2CC2)C1O5 (stereo not given in full)	58*	-9	56*	80*	55*	93*
O=C(NCC1=C(c2ccc3ccccc3c2)C[C@@H]2CC[C@H]1N2Cc1ccco1)c1nccs1	0	.	.	.	9	.
CCCCn1c(NC(=O)c2ccco2)c(C(=O)OCC)c2nc3ccccc3nc21	21	-22	64*	58*	18	55*
CCCCCn1c(N)c(C(=O)NCc2cccs2)c2nc3ccccc3nc21	.	-7	45*	12	.	47
C[CH2][Hg][S]c1ccccc1C(=O)O	24	10	9	24	1	.
CCn1c(O)c(N=Nc2ccc(S(=O)(=O)N3CCOCC3)cc2)c(=O)n(CC)c1=S	23	-5	56*	29	18	55*
Oc1ccc2c3c1OC1c4[nH]c5ccccc5c4C[C@@]4(O)C(C2)N(CC2CC2)CC[C@]314 (stereo not given in full)	8	-2	13	9	0	.
CC12CCC(O)CC1CCC1C2CCC2(C)C(C(=O)CO)CCC12 (stereo not given)	-4	.	.	.	4	.
COC(=O)[C@@H]1[C@@H](C(=O)OC)C2(c3ccccc3-c3ccccc32)N(c2ccc(Cl)cc2)N1C#N	22	6	18	29	45*	.
CCOC(=O)[C@]12Cc3cc(Cl)ccc3[C@H]1N(C1CCCCC1)C(=O)c1ccccc12	21	.	.	.	76*	.
C[C@@H]1CN([C@@H](C)CO)C(=O)CCCn2nncc2CO[C@@H]1CN(C)C(=O)Oc1cccc2ccccc12	-2	.	.	.	-1	.
COC(=O)[C@@H]1N=C(c2ccc(OC)cc2)O[C@]12C(=O)N(C)c1ccc(Cl)cc12	11	.	.	.	1	.
SMILES	CXCR6 inh	APJ ag	APJ antagonist	CCR6 antag	EBI2 antag	APJ antag conf	others
CN1C[C@H](CO)C=C2c3cccc4[nH]cc(c34)C[C@H]21	-8	17*	-127	3	-5	.	APJ ag conf=-4
Nc1cc(Cl)c2nonc2c1[N+](=O)[O-]	46*	.	.	46	39	.	CXCR6 antag conf=58*
CCOC(=O)[C@]12Cc3ccccc3[C@H]1N(CCC(=O)OC)C(=O)c1cc(OC)ccc12	-9	.	.	.	11	.
O=C(COc1ccccc1)N1CCN(CC2CC=CCC2)CC1 (stereo not given)	1	2	1	8	68*	.	EBI2 conf=34;EBI2 ag=0;bGal counter=8
CC(=O)Nc1ccc(OC(=O)N(C)c2ccc(C)cc2)cc1	-9	-3	5	3	-10	.
CC1CCC(N2CCN(C(=O)COc3ccccc3)CC2)CC1 (stereo not given)	9	1	-20	0	32	.
N#CC1c2ccccc2-n2nncc2CN1Cc1cc(Cl)cc(Cl)c1 (stereo not given)	26	.	.	41	43*	.
ClCCN(CCCl)c1ccc(C=Cc2ccncn2)cc1	-4	.	.	-1	10	.
O=C(COc1ccc(Cl)cc1)N1CCN(C2CCCC2)CC1	5	-1	13	3	89*	.	EBI2 conf=67*;EBI2 ag=-1;bGal counter=-13
Oc1c(Cl)c(Cl)c(Cl)c(Cl)c1Cl	-2	-2	11	-6	8	.
COC1=C(OC)[C@]23CCc4ccc(OC)c(OC)c4[C@]2(CCN3C)CC1=O	-1	0	3	2	-8	.
CCCCn1c(N)c(C(=O)NCc2cccs2)c2nc3ccccc3nc21	1	-9	49*	6	15	6
COC(=O)C1=C(C(=O)OC)C2OC1c1cc3ccccc3cc12	85*	.	.	109*	31	.	CXCR6 antag conf=91*
O=C(c1cc(C(=O)NCc2ccccc2)c(=O)n(Cc2ccccc2)c1)c1cc(Br)ccc1O	-8	1	4	27	21	.
